Measurements: ChEMBL document CHEMBL1671691 (Antimicrob Agents Chemother, 2010)

Test system: Influenza A virus
Test: Antiviral activity against adamantane-, oseltamivir-, zanamivir-susceptible Influenza A virus (A/Georgia/17/2006(H1N1)) infected in MDCK cells assessed as inhibition of viral replication after 3 days by microscopic analysis using crystal violet stain
Assay type: functional, organism-based
Settings: 72 h
Procedure, shortened: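 Confluent MDCK-ATCC monolayers infected with virus diluted to give 15–45 plaques/well. Adsorption 1 h at 37°C without drug, then washed. Overlaid with 0.8% agarose in MEM containing drug plus TPCK-trypsin: 3 μg/ml for seasonal viruses, 2 μg/ml for 2009 A(H1N1). Incubated 3 days at 37°C, 5% CO2. Ethanol-fixed, crystal violet-stained, plaques counted. EC50 by curve fit; duplicates on three occasions, mean ± SD.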

Question: How did the EC50 turn out when `NC(=O)c1ncn([C@@H]2O[C@H](CO)[C@@H](O)[C@H]2O)n1` [RIBAVIRIN] was run?
Answer: 4.92 µM
